Experimental data reported in ChEMBL document CHEMBL1124727, “Neuronal mapping of the heart with 6-[18F]fluorometaraminol” (1990).

What was measured:
[1] = test system: Canis familiaris; assay: Tissue concentration in dog blood 0.5 hr after iv administration; assay type: functional, Canis lupus familiaris
How it was run: (§1)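 Dogs given ³H tracer (92–100 μCi) as iv cephalic-vein bolus in 2.0 mL sterile acetate buffer pH 4.5; 1–3 dogs per time point. Killed 30 min (or 24 h) later by iv pentobarbital; duplicate tissue samples oxidized and liquid-scintillation counted with background and efficiency correction. Expressed as % kg dose/g; ratio = left ventricle to blood.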

[2] = test system: Canis familiaris; assay: Tissue concentration in dog blood 24 hr after iv administration; assay type: functional, Canis lupus familiaris
How it was run: (§2)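 Dogs (one to three per time point) received bolus cephalic vein injection of 92–100 μCi ³H tracer in 2.0 mL sterile acetate buffer pH 4.5; sacrificed 30 min or 24 h later by iv sodium pentobarbital. Duplicate organ samples oxidized and liquid-scintillation counted with background/efficiency correction; % kg dose/g ± SEM; heart ratio uses left ventricle/blood.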

[3] = test system: Canis familiaris; assay: Tissue concentration in dog heart 0.5 hr after iv administration; assay type: functional, Canis lupus familiaris; how it was run: as §2
[4] = test system: Canis familiaris; assay: Tissue concentration in dog heart 24 hr after iv administration; assay type: functional, Canis lupus familiaris; how it was run: as §2
[5] = test system: Canis familiaris; assay: (§3) Tissue concentration in dog left ventricle to blood ratio 0.5 hr after iv administration; assay type: functional, Canis lupus familiaris; how it was run: as §2
[6] = test system: Canis familiaris; assay: Tissue concentration in dog liver 0.5 hr after iv administration; assay type: functional, Canis lupus familiaris; how it was run: as §1
[7] = test system: Canis familiaris; assay: Tissue concentration in dog liver 24 hr after iv administration; assay type: functional, Canis lupus familiaris; how it was run: as §2
[8] = test system: Canis familiaris; assay: Tissue concentration in dog lung 0.5 hr after iv administration; assay type: functional, Canis lupus familiaris; how it was run: as §2
[9] = test system: Canis familiaris; assay: Tissue concentration in dog lung 24 hr after iv administration; assay type: functional, Canis lupus familiaris; how it was run: as §2
[10] = test system: Canis familiaris; assay: Tissue concentration in dog spleen 0.5 hr after iv administration; assay type: functional, Canis lupus familiaris; how it was run: as §2
[11] = test system: Canis familiaris; assay: Tissue concentration in dog spleen 24 hr after iv administration; assay type: functional, Canis lupus familiaris; how it was run: as §2
[12] = test system: Canis familiaris; assay: Tissue concentration in dog left ventricle to blood ratio 24 hr after iv administration; assay type: functional, Canis lupus familiaris; how it was run: as §2
[13] = test system: Canis familiaris; assay: as §3; assay type: functional, Canis lupus familiaris; how it was run: as §1; remark: listed apart in the source
[14] = organism: Rattus norvegicus; assay: Percentage change in thallium-201 in right ventricle of sympathectomized rat, pretreated with 6-hydroxydopamine; assay type: functional, Heart right ventricle
How it was run: (§4)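 Female Sprague-Dawley rats (200–300 g) given 6-hydroxydopamine HBr 100 mg/kg ip, freshly made in saline, 5 days before tracer; controls got vehicle. Thallium-201 (23–28 μCi) iv via femoral vein; decapitated 90 min later; tissue radioactivity counted; N = 6. Value is % change in treated versus control tissue concentration.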

[15] = organism: Rattus norvegicus; assay: Percentage change in thallium-201 in spleen of sympathectomized rat, pretreated with 6-hydroxydopamine; assay type: functional; how it was run: as §4
[16] = organism: Rattus norvegicus; assay: Percentage change in thallium-201 in blood of sympathectomized rat, pretreated with 6-hydroxydopamine; assay type: functional; how it was run: as §4
[17] = organism: Rattus norvegicus; assay: Percentage change in thallium-201 in left ventricle of sympathectomized rat, pretreated with 6-hydroxydopamine; assay type: functional, Heart left ventricle; how it was run: as §4
[18] = organism: Rattus norvegicus; assay: Percente change in thallium-201 concentration in left atrium of sympathectomized rat, pretreated with 6-hydroxydopamine; assay type: functional, Cardiac atrium; how it was run: as §4
[19] = organism: Rattus norvegicus; assay: Percent change in thallium-201 concentration in right atrium of sympathectomized rat, pretreated with 6-hydroxydopamine; assay type: functional, Cardiac atrium; how it was run: as §4
[20] = test system: Canis familiaris; assay: Tissue concentration in dog liver after iv administration; assay type: functional, Canis lupus familiaris
How it was run: (§5)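 Mongrel dogs (two female, 15.0 and 18.6 kg, 0.45 mCi; two male, 2.0 mCi) given FMR as iv cephalic-vein bolus in 2.0 mL sterile 0.15 M acetate buffer, pH 4.5. Killed 1 h later by iv pentobarbital; tissues washed in saline, blotted, weighed, gamma counted 1 min. Expressed as % kg dose/g, N = 4 (muscle, pancreas, kidney N = 2).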

[21] = test system: Canis familiaris; assay: Tissue concentration in dog adrenal medulla after iv administration; assay type: functional, Canis lupus familiaris; how it was run: as §5
[22] = test system: Canis familiaris; assay: Tissue concentration in dog blood after iv administration; assay type: functional, Canis lupus familiaris; how it was run: as §5
[23] = test system: Canis familiaris; assay: Tissue concentration in dog heart after iv administration; assay type: functional, Canis lupus familiaris
[24] = test system: Canis familiaris; assay: Tissue concentration in dog left ventricle to blood ratio after iv administration; assay type: functional, Canis lupus familiaris; how it was run: as §5
[25] = test system: Canis familiaris; assay: Tissue concentration in dog lung after iv administration; assay type: functional, Canis lupus familiaris; how it was run: as §5
[26] = test system: Canis familiaris; assay: Tissue concentration in dog spleen after iv administration; assay type: functional, Canis lupus familiaris; how it was run: as §5
[27] = test system: Canis familiaris; assay: Tissue concentration in dog thyroid after iv administration; assay type: functional, Canis lupus familiaris, Thyroid gland
[28] = organism: Canis familiaris; assay: Normalized FMR Concentration in anterior wall of heart of phenol treated canine myocardium; assay type: functional, Canis lupus familiaris
How it was run: (§6)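 Mongrel dogs, LV anterior epicardium (LAD region) painted with 88% phenol in ethanol (v/v); 4–7 days later FMR iv, killed 1 h post by pentobarbital/KCl overdose. LV cut into ~1 cm transverse slices, then radial segments, gamma counted; % kg dose/g normalized to highest-activity segment (atria = 100%). Affected area = mean of three lowest contiguous segments in each of two midbasal slices; controls N = 3, treated N = 5.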

[29] = organism: Canis familiaris; assay: Normalized FMR Concentration in posterior wall of heart of phenol treated canine myocardium; assay type: functional, Canis lupus familiaris; how it was run: as §6
[30] = test system: Canis familiaris; assay: Tissue concentration in dog kidney after iv administration; assay type: functional, Canis lupus familiaris; how it was run: as §5
[31] = test system: Canis familiaris; assay: Tissue concentration in dog left atrium after iv administration; assay type: functional, Canis lupus familiaris, Cardiac atrium; how it was run: as §5
[32] = test system: Canis familiaris; assay: Tissue concentration in dog left ventricle after iv administration; assay type: functional, Canis lupus familiaris, Heart left ventricle; how it was run: as §5
[33] = test system: Canis familiaris; assay: Tissue concentration in dog muscle after iv administration; assay type: functional, Canis lupus familiaris; how it was run: as §5
[34] = test system: Canis familiaris; assay: Tissue concentration in dog pancreas after iv administration; assay type: functional, Canis lupus familiaris; how it was run: as §5
[35] = test system: Canis familiaris; assay: Tissue concentration in dog right atrium after iv administration; assay type: functional, Canis lupus familiaris, Cardiac atrium; how it was run: as §5
[36] = test system: Canis familiaris; assay: Tissue concentration in dog right ventricle after iv administration; assay type: functional, Canis lupus familiaris, Heart right ventricle; how it was run: as §5
[37] = test system: Canis familiaris; assay: Tissue concentration of the compound in dog adrenal cortex after iv administration; assay type: functional, Canis lupus familiaris; how it was run: as §5

Row | Compound | [3H] concentration [1] [% kg dose g-1] | [3H] concentration [2] [% kg dose g-1] | [3H] concentration [3] [% kg dose g-1] | [3H] concentration [4] [% kg dose g-1] | [3H] concentration [6] [% kg dose g-1] | [3H] concentration [7] [% kg dose g-1] | [3H] concentration [8] [% kg dose g-1] | [3H] concentration [9] [% kg dose g-1] | [3H] concentration [10] [% kg dose g-1] | [3H] concentration [11] [% kg dose g-1] | [3H] concentration [12] | [3H] concentration [20] [% kg dose g-1] | [3H] concentration [21] [% kg dose g-1] | [3H] concentration [22] [% kg dose g-1] | [3H] concentration [25] [% kg dose g-1] | [3H] concentration [26] [% kg dose g-1] | other results
1 | C[C@H](N)[C@H](O)c1cccc(O)c1 (stereo in doubt; form 1) [METARAMINOL] | 0.03 | 0.008 | 0.55 | 0.59 | 0.42 | 0.13 | 0.2 | 0.03 | 0.81 | 0.5 | 74 | – | – | – | – | – | [3H] concentration [5]: 18
2 | [3H][C@](O)(CN)c1ccc(O)c(O)c1 [[3H]NOREPINEPHRINE] | 0.04 | 0.017 | 0.74 | 0.16 | 0.27 | 0.09 | 0.18 | 0.03 | 0.81 | 0.52 | 9 | – | – | – | – | – | [3H] concentration [13]: 19; Change [14]: -92%; Change [15]: -71%; Change [16]: -20%; Change [17]: -85%; Change [18]: -92%; Change [19]: -94%
3 | CC(N)C(O)c1ccc(I)c(O)c1 (stereo not drawn) | – | – | – | – | – | – | – | – | – | – | – | 0.5 | 0.45 | 0.04 | 0.25 | 0.26 | [3H] concentration [23]: 0.17 % kg dose g-1; [3H] concentration [24]: 4 % kg dose g-1; [3H] concentration [27]: 0.2 % kg dose g-1
4 | CC(N)C(O)c1cc(O)ccc1F (stereo not drawn) | – | – | – | – | – | – | – | – | – | – | – | 0.33 | 9.89 | 0.04 | 0.26 | 0.69 | [3H] concentration [28]: 14.5 % kg dose g-1; [3H] concentration [29]: 53.8 % kg dose g-1; [3H] concentration [30]: 0.41 % kg dose g-1; [3H] concentration [31]: 1.54 % kg dose g-1; [3H] concentration [32]: 1.24 % kg dose g-1; [3H] concentration [33]: 0.07 % kg dose g-1; [3H] concentration [34]: 0.6 % kg dose g-1; [3H] concentration [35]: 1.44 % kg dose g-1; [3H] concentration [36]: 0.89 % kg dose g-1; [3H] concentration [37]: 0.59 % kg dose g-1
